Results: ChEMBL document CHEMBL4613269, “2-((4-Arylpiperazin-1-yl)methyl)benzonitrile Derivatives as Orally Available Inhibitors of Hepatitis C Virus with a Novel Mechanism of Action” (J Med Chem, 2020)
Active and inactive are the calls of the source. No cut-off for these calls is given here.

Key:
Hepatitis C virus [1] = assay: Antiviral activity against HCV genotype 1b pseudoparticle infected in human Huh7.5 cells assessed as reduction in viral replication at 2 to 4 uM; format: functional, organism-based; conditions: Hepacivirus hominis, subtype 1b
Summary of the method: (§1)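 Genotype 1b or 2a HCV pseudoparticles made by co-transfecting HEK 293T cells with envelope and luciferase-reporter HIV plasmids; input standardized by luciferase. Huh7.5 cells co-incubated with compound and HCVpp for 4 h at 37°C, washed, then luciferase read at 72 h.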

Hepatitis C virus [2] = assay: Antiviral activity against HCV genotype 2a pseudoparticle infected in human Huh7.5 cells assessed as reduction in viral replication at 2 to 4 uM; format: functional, organism-based; conditions: Hepacivirus hominis, subtype 2a; summary of the method: as §1
[3] = Selectivity index, ratio of CC50 for cytotoxicity in human Huh7.5 cells assessed as reduction in cell viability incubated for 96 hrs by MTT assay to EC50 for antiviral activity against HCV J6/JFH/JC1 infected in human Huh7.5 cells incubated for 72 hrs by In-Cell Western assay; format: toxicity, cell-based; conditions: read-out: Ratio CC50/EC50
Summary of the method: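 HCVcc (MOI=0.1) infected Huh7.5 cells co-treated with eight-step 1:5 serial dilutions, triplicate wells. After 72 h, fixed, permeabilized, and stained for HCV Core and GAPDH with IR-dye secondaries. Core normalized to GAPDH. CC50 came from MTT at 96 h in uninfected Huh7.5 cells. EC50/CC50 were derived by Reed & Muench, mean ± SD of three independent experiments.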

Hepatitis C virus [4] = assay: Antiviral activity against HCV genotype 1b pseudoparticle infected in human Huh7.5 cells assessed as reduction in viral replication at 10 uM; format: functional, organism-based; conditions: Hepacivirus hominis, subtype 1b; summary of the method: as §1
Hepatitis C virus [5] = assay: Antiviral activity against HCV J6/JFH/JC1 infected in human Huh7.5 cells incubated for 72 hrs by In-Cell Western assay; format: functional, organism-based, Hepacivirus hominis; conditions: J6/JFH/JC1, Huh7.5, 72 h
Summary of the method: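 Huh7.5 cells infected with HCVcc (MOI 0.1) and treated with compound at the same time for 72 h. Cells fixed with PFA, permeabilized, then stained for HCV Core and GAPDH with IR-dye secondaries. Core signal normalized to GAPDH. Eight-step 1:5 dilutions in triplicate; EC50 by Reed & Muench; mean of three experiments.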

[6] = Cytotoxicity in human Huh7.5 cells assessed as reduction in cell viability incubated for 96 hrs by MTT assay; format: cell-based
Summary of the method: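 Huh7.5 cells seeded 24 h before compound addition. Viability read by MTT at 96 h. Eight-step 1:5 serial dilutions in triplicate; CC50 by Reed & Muench; three independent experiments.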

Hepatitis C virus [7] = assay: Antiviral activity against HCV expressing NS3 A156T mutant by qRT-PCR analysis based by Reed-Muench method; format: functional, organism-based, Hepacivirus hominis
Summary of the method: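 Huh7.5 cells seeded at 3×10^4/cm², infected 24 h later with wild-type or mutant HCV stock while compound or solvent was added at the same time. Intracellular HCV RNA measured by qRT-PCR at 72 h, normalised to GAPDH, 2^-ΔCT method. EC50 by Reed & Muench from eight-step 1:5 serial dilutions, triplicate wells.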

Hepatitis C virus [8] = assay: Antiviral activity against HCV genotype 2a pseudoparticle infected in human Huh7.5 cells assessed as reduction in viral replication at 10 uM; format: functional, organism-based; conditions: Hepacivirus hominis, subtype 2a; summary of the method: as §1
Hepatitis C virus [9] = assay: Antiviral activity against HCV GS4.3 infected in human Huh7.5 cells assessed as reduction in viral replication at 0.3125 to 5 uM simultaneously treated with viral infection for 4 hrs and measured after 72 hrs by In-Cell Western assay; format: functional, organism-based; conditions: Hepacivirus hominis
Summary of the method: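 Huh7.5 cells infected with HCV while incubated with compound, either for 4 h across a concentration series or at 1.0 µM for varied times down to 15 min. Supernatant then replaced with fresh medium. Intracellular Core protein measured by In-Cell Western at 72 h.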

Hepatitis C virus [10] = assay: Antiviral activity against wild type HCV by qRT-PCR analysis based by Reed-Muench method; format: functional, organism-based, Hepacivirus hominis
Summary of the method: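 Huh7.5 cells seeded 24 h, then infected with wild-type (or mutant) HCV with compound added at the same time. Incubated 72 h. Intracellular HCV RNA measured by qRT-PCR, 2^-ΔCt method, normalized to GAPDH. Eight-step 1:5 serial dilutions in triplicate; EC50 by Reed & Muench; three independent experiments.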

Hepatitis C virus [11] = assay: Antiviral activity against HCV GS4.3 infected in human Huh7.5 cells assessed as reduction in viral NS3 protein levels at 1 uM incubated for 72 hrs by Western blot assay; format: functional, organism-based; conditions: Hepacivirus hominis
Influenza A virus = assay: Antiviral activity against influenza A virus H3N2/95-359 infected in MDCK cells assessed as reduction in virus-induced cytopathic effect incubated for 48 hrs by Reed-Muench method; format: functional, organism-based; conditions: H3N2/95-359, MDCK
[12] = Cytotoxicity in MDCK cells assessed as reduction in cell viability; format: cell-based, Canis lupus familiaris; conditions: dog
[13] = Selectivity index, ratio of CC50 for cytotoxicity in MDCK cells to EC50 for Antiviral activity against influenza A virus H3N2/95-359 infected in MDCK cells; format: toxicity, cell-based; conditions: dog, read-out: Ratio CC50/EC50

## Cc1nc(Nc2ncc(C(=O)Nc3c(C)cccc3Cl)s2)cc(N2CCN(CCO)CC2)n1
Hepatitis C virus [1]
  Activity: Active
Hepatitis C virus [2]
  Activity: Active

## CCC[C@H](NC(=O)[C@@H]1[C@H]2CCC[C@H]2CN1C(=O)[C@@H](NC(=O)[C@@H](NC(=O)c1cnccn1)C1CCCCC1)C(C)(C)C)C(=O)C(=O)NC1CC1 [TELAPREVIR]
[3]
  selectivity ratio: 377
Hepatitis C virus [4]
  Activity: inactive
Hepatitis C virus [5]
  EC50: 146 nM
[6]
  CC50 at 96 h: 55000 nM
Hepatitis C virus [7]
  EC50: 1210 nM
Hepatitis C virus [8]
  Activity: inactive
Hepatitis C virus [9]
  Activity: inactive
Hepatitis C virus [10]
  EC50: 7.8 nM
Hepatitis C virus [11]
  Activity: Active

## CCOC(=O)C1=C[C@@H](OC(CC)CC)[C@H](NC(C)=O)[C@@H](N)C1 [OSELTAMIVIR]
Influenza A virus
  EC50: 2140 nM
[12]
  CC50: > 640000 nM
[13]
  selectivity ratio: > 299
